# Calls of active or inactive are those of the source.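 How the source made its calls, unless noted: active means fluorescence slope after compound addition differing from the mean of all tested samples at 99.7% confidence, mostly higher but some lower; inactive means the rest.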
# Assays:
# [1] = inhibitors of TNFa-induced NFkB p65 translocation, primary screen, imaging, HUVEC, MLSMR starter and 10KST1 sets (AID 438;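 active means inhibition above 20% together with a positive visual image hit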;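 further: compound added about 3h40 before a 20 min TNFalpha stimulation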;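 on inhibition: signal is the nuclear over cytoplasmic p65 intensity ratio per well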); conditions: HUVEC TNFa-induced p65 nuclear translocation; cell count: measured here: nuclei count (cytotoxicity indicator), at 2.08 µM; inhibition: at 2 µM, stronger effect = higher value, 0% TNFa-plus-vehicle, 100% no-TNFa wells
# [2] = reduction of polyQ htt aggregates in cells – imaging, exon1htt(103Q)mCFP cells, high-content imaging, primary screen (AID 483;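 active means visual image review flags a hit and inhibition of aggregation exceeds 20%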;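 further: compound exposure lasted 3 days before fixation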;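 on nuclei count: percent of the per-plate median nuclei count of sample wells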); conditions: exon1htt(103Q)mCFP cell line, aggregate imaging, at 2 µM; inhibition of aggregation: stronger effect = higher value; nuclei count: measured here: cell count, toxicity
# [3] = endothelial E-selectin expression blockers – imaging, HUVEC, immunofluorescence, MLSMR starter and 10KST1 sets, primary screen (AID 487;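 active means visually confirmed hit in the image check and inhibition above 20%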;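 on inhibition: signal is fraction of cell area covered by stained E-selectin grains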;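 on nuclei count: 100% = median nuclei count of all wells on the same plate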); conditions: HUVEC TNFalpha-induced E-selectin immunofluorescence imaging, at 2 µM; inhibition: stronger effect = higher value; nuclei count: measured here: cell number, toxicity
# [4] = target: Voltage-gated potassium channel subunit beta-2 (Rattus norvegicus) (UniProt P62483); experiment: inhibitors of rat Kvbeta2 reductase activity – biochemical, NADPH fluorescence, primary screen (AID 622;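 active means fluorescence slope higher than the sample average by over 3 SD, cut at about -0.22 in these data, passing the limit was not always enough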;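 further: slope of raw intensity against log time taken from 70 to 1610 s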); conditions: recombinant KvBeta, 4-cyanobenzaldehyde reduction, at 10 µM, stronger effect = higher value
# Sequence of Voltage-gated potassium channel subunit beta-2 (Rattus norvegicus) (P62483 whole entry, looked up): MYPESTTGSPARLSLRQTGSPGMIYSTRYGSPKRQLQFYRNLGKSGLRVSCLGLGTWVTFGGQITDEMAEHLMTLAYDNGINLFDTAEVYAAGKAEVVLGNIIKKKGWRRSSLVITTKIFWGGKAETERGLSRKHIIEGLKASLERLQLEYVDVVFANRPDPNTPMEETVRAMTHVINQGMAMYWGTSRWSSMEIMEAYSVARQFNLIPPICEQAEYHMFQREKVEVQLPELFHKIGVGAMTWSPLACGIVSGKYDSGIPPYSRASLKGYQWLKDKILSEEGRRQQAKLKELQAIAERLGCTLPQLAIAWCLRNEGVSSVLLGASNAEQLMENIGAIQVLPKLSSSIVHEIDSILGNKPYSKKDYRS
# [5] = target: Voltage-gated potassium channel subunit beta-2 (Rattus norvegicus) (UniProt P62483); experiment: enhancers of rat Kvbeta2 NADPH turnover – biochemical, NADPH fluorescence, primary screen (AID 623;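 active means NADPH fluorescence slope more negative than the mean of all samples by about 3 SD, 99.7% confidence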;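 further: fluorescence intensity change per second fitted from 20 to 320 s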); conditions: Recombinant KvBeta, NADPH fluorescence decrease slope, 10 min; at 10 µM; stronger effect = lower value
# [6] = target: Muscarinic acetylcholine receptor M4 (Homo sapiens) (UniProt P08173); experiment: M4-linked GIRK flux change, two-sided – cell-based, HEK293 M4/GIRK, thallium flux, BTC-AM, M4 allosteric agonist project, primary screen (AID 625); conditions: at 10 µM, actives lie on both sides;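 further: thallium influx through GIRK channels coupled to M4 in HEK293 cells with BTC-AM dye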
# Sequence of Muscarinic acetylcholine receptor M4 (Homo sapiens) (P08173 whole entry, looked up): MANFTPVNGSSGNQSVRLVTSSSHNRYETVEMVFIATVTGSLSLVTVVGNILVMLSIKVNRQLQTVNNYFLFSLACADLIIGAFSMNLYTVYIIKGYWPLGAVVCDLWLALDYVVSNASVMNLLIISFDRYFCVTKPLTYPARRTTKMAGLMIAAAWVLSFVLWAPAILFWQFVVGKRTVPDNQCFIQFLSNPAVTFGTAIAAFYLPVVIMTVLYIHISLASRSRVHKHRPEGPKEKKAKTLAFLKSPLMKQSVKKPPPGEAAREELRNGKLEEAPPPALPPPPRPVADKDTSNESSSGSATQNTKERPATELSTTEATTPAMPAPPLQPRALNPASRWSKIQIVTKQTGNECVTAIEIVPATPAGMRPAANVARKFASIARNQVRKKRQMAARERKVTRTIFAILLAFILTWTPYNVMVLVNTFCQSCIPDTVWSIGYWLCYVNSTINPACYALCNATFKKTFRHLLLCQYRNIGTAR
# Procedure, shortened: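 System: HEK293 cells with M4 receptor and GIRK channels | Incubation: Cells overnight at 37 °C, BTC-AM loading 1 h, reads 2 min total | Technique: Kinetic BTC-AM fluorescence sampled at 1 Hz, 10 s pre-addition baseline | Measure: Post-addition slope, 15–24 s, of baseline-normalized fluorescence | Control set: Carbachol positive, DMSO negative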
# [7] = blockers of RIG-like receptor reporter activation – cell-based, Sendai virus stimulus, luciferase, 10K MLSCN set, TLR/RLR signaling modifier project, primary screen (AID 602276;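 active means inhibition at or above 50% at 10 µM; inactive means inhibition below 50%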;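 further: firefly luciferase from ISG56 promoter only with Renilla not read in this screen; 0% = Sendai virus plus DMSO and 100% = medium plus DMSO without virus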); conditions: HEK293 RL24 IRF3 luciferase reporter, at 10 µM, stronger effect = higher value
# [8] = TLR3 IRF3 reporter activation blockers – cell-based, poly I:C stimulus, luciferase, 10K MLSCN set, primary screen (AID 602277;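 active means inhibition of the reporter signal at or above 50%; inactive means inhibition below 50%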); conditions: HEK293-TLR3 RL24 IRF3 luciferase reporter, at 10 µM, stronger effect = higher value
SMILES,cell count [1],inhibition [1],inhibition of aggregation [2],nuclei count [2] [%],inhibition [3],nuclei count [3] [%],fluorescence slope [4],NADPH fluorescence slope [5],fluorescence slope [6],inhibition [7],inhibition [8]
O=c1[nH]c2cccnc2n1Cc1ccco1,325,-4.2% (inactive),-15% (inactive),114,-5.2% (inactive),119,-0.323 (inactive),-4.8e-05 (inactive),0.0064 (inactive),7.81% (inactive),6.25% (inactive)
c1ccc(CNC2=NCCC2)nc1,414,-5.7% (inactive),14.2% (inactive),65.8,42.6% (inactive),75.5,-0.586 (inactive),-2.6e-05 (inactive),0.00615 (inactive),1.8% (inactive),10.1% (inactive)
COc1ccccc1N1CCN(C(=O)c2ccc3nc(-c4ccco4)c(-c4ccco4)nc3c2)CC1,570,-15.9% (inactive),5.2% (inactive),136,-44.3% (inactive),115,-0.324 (inactive),3.6e-06 (inactive),0.005 (inactive),16.2% (inactive),8.44% (inactive)
CCOc1ccc(-c2nnc(N(CC)C(=O)C3CCC3)s2)cc1,440,9.7% (inactive),3.2% (inactive),103,-32% (inactive),111,-0.461 (inactive),2e-05 (inactive),0.00526 (inactive),-19.2% (inactive),-80.4% (inactive)
CC(=O)N1CCc2cc(S(=O)(=O)NC(CC(C)C)C(=O)N3CCn4c3nc3ccccc34)ccc21 (stereo not drawn),292,3.6% (inactive),8.8% (inactive),104,22.8% (inactive),63,-0.329 (inactive),5e-05 (inactive),0.0063 (inactive),10.1% (inactive),9.41% (inactive)
O=C(NCC1COCCO1)C1CCN(S(=O)(=O)c2ccccc2)CC1 (stereo not drawn),621,-9.6% (inactive),-7.6% (inactive),111,-28.6% (inactive),112,-0.557 (inactive),3.3e-05 (inactive),0.0061 (inactive),12% (inactive),0.992% (inactive)
Cc1cccc(-n2ncc(C#N)c2N)c1,644,-3% (inactive),11.6% (inactive),97,-44.1% (inactive),144,-0.482 (inactive),-2.8e-06 (inactive),0.00451 (inactive),18% (inactive),12.7% (inactive)
O=C(NC1CCCCC1)C1CC(O)CN1C(=O)OCc1ccccc1 (stereo not drawn),819,-4.1% (inactive),26.1% (inactive),104,-56.4% (inactive),98,-0.564 (inactive),-7.5e-06 (inactive),0.00452 (inactive),2.76% (inactive),14.7% (inactive)
Cc1cccc(N(CC(N)=O)S(C)(=O)=O)c1C,369,-5.2% (inactive),6.8% (inactive),100,-129% (inactive),122,-0.551 (inactive),-0.000105 (inactive),0.00412 (inactive),11% (inactive),14.1% (inactive)
CCS(=O)(=O)c1nc2ccccc2n1CC(=O)N1CCOCC1,581,-4.1% (inactive),-22.2% (inactive),95.9,-85.4% (inactive),98.1,-0.589 (inactive),-3e-05 (inactive),0.00736 (inactive),16.1% (inactive),10.7% (inactive)
Cc1ccccc1NC(=O)c1c(F)c(F)c(F)c(F)c1F,490,-6% (inactive),-11.8% (inactive),98.6,-102% (inactive),135,-0.565 (inactive),-8.2e-05 (inactive),0.00407 (inactive),12.8% (inactive),11.6% (inactive)
Cc1csc(NC(=O)c2cccc(S(=O)(=O)N3CCCCC3)c2)n1,352,7.4% (inactive),-9.9% (inactive),96.8,-30.5% (inactive),109,-0.587 (inactive),-3e-05 (inactive),0.00964 (inactive),-5.34% (inactive),16.9% (inactive)
O=C(Cc1cccs1)Nc1ccccc1C(=O)O,365,2.6% (inactive),13.3% (inactive),99.5,-7.6% (inactive),113,-0.524 (inactive),-3.3e-05 (inactive),0.00502 (inactive),-8.52% (inactive),-27.9% (inactive)
Cc1ccccc1-c1nc2ccccc2c(=O)n1C1CCS(=O)(=O)C1 (stereo not drawn),368,3.8% (inactive),-7.2% (inactive),110,-4.7% (inactive),102,-0.614 (inactive),9.6e-06 (inactive),0.00582 (inactive),21% (inactive),31% (inactive)
C=CCOc1ccc(/C(O)=C2\C(=O)C(=O)N(CCOC)C2c2cccnc2)cc1 (stereo not drawn),640,3.4% (inactive),14.8% (inactive),105,4% (inactive),101,-0.336 (inactive),-4.4e-05 (inactive),0.00592 (inactive),6.88% (inactive),15.7% (inactive)
CCCCc1c(O)nc(SCC(=O)c2ccccc2)[nH]c1=O,375,1.7% (inactive),10.7% (inactive),90.4,21.3% (inactive),95.1,-0.561 (inactive),-8.5e-05 (inactive),0.00359 (inactive),14.2% (inactive),11.2% (inactive)
CC1CCN(C(=S)c2ccccc2O)CC1,713,-2.9% (inactive),7.3% (inactive),98.7,-144% (inactive),121,-0.536 (inactive),-5.2e-05 (inactive),0.0045 (inactive),24.9% (inactive),34.5% (inactive)
Clc1ccccc1OCc1nn2c(-c3ccncc3)nnc2s1,352,2.6% (inactive),35.5% (inactive),91.1,-23.5% (inactive),118,-0.298 (inactive),-6.4e-05 (inactive),0.00567 (inactive),8.19% (inactive),-3.24% (inactive)
O=C(CSc1nc2ccccc2o1)N1CCN(c2ccc(Cl)cc2)CC1,301,-0.5% (inactive),-13.9% (inactive),117,-47% (inactive),124,-0.576 (inactive),-3.9e-05 (inactive),0.00749 (inactive),16.8% (inactive),7.29% (inactive)
O=c1c2c(nc3nc(CCc4ccccc4)[nH]n13)CCC2,344,6.7% (inactive),-5.3% (inactive),97.5,-59.4% (inactive),105,-0.527 (inactive),-1.7e-05 (inactive),0.00459 (inactive),16.2% (inactive),19.5% (inactive)
Cc1cccc(N(C)C(=O)c2cc3cc4ccc(C)cc4nc3o2)c1,214,-0.3% (inactive),11.5% (inactive),92.4,-24.7% (inactive),109,-0.396 (inactive),-2.9e-05 (inactive),0.00523 (inactive),37.8% (inactive),-34.7% (inactive)
CN(C)C(=O)CN(c1ccc(F)c(Cl)c1)S(C)(=O)=O,352,-2.1% (inactive),-0.4% (inactive),104,5.1% (inactive),109,-0.56 (inactive),-8.3e-05 (inactive),0.00357 (inactive),1.05% (inactive),9.43% (inactive)
Cc1ccc(NC(=O)CSc2nnc(NC(=O)CN3CCOCC3)s2)cc1,294,-10% (inactive),-0.1% (inactive),27.7,-43.2% (inactive),106,-0.438 (inactive),-7.3e-05 (inactive),0.00533 (inactive),12.7% (inactive),22.7% (inactive)
Cc1ccc(NC(=O)c2ccc(NS(=O)(=O)c3c(C)noc3C)cc2)cc1C,319,-15.8% (inactive),-9.9% (inactive),94.1,-49.9% (inactive),110,-0.48 (inactive),-0.000226 (inactive),0.00475 (inactive),6.15% (inactive),9.64% (inactive)
CN(C)CCSc1nnc2sc3ccccc3n12,599,-5% (inactive),-2.2% (inactive),105,-71.5% (inactive),110,-0.477 (inactive),-5.9e-05 (inactive),0.00534 (inactive),-0.357% (inactive),12.6% (inactive)
COc1cc(OC)cc(-c2nc3nc(C)c(CCC(=O)O)c(C)n3n2)c1,681,-14.6% (inactive),0.2% (inactive),111,46.5% (inactive),97.4,-0.522 (inactive),-3.8e-05 (inactive),0.00535 (inactive),21.9% (inactive),28.4% (inactive)
CCc1nnc(NC(=O)C2CCN(c3nccc(C)n3)CC2)s1,533,0.5% (inactive),0.2% (inactive),103,-13.3% (inactive),96.9,-0.317 (inactive),-3.6e-05 (inactive),0.00544 (inactive),11% (inactive),14.7% (inactive)
COc1cccc(-n2nnc3c(=O)n(Cc4cccc(F)c4)cnc32)c1,421,-1.7% (inactive),-11.5% (inactive),127,-3.7% (inactive),117,-0.304 (inactive),-7e-06 (inactive),0.00737 (inactive),-8.19% (inactive),-14% (inactive)
